According to ChEMBL document CHEMBL1143313, “Synthesis of novel 4,6-di(substituted)amino-1,2-dihydro-1,3,5-triazine derivatives as topical antiseptic agents” (2009):

Legend:
Assay type in all cases: functional
Pseudomonas aeruginosa [1] = assay: Bactericidal activity against Pseudomonas aeruginosa PAO1 preincubated for 3 mins before addition of growth medium measured after 40 to 48 hrs
Escherichia coli [2] = assay: Bactericidal activity against Escherichia coli NIHJ JC-2 preincubated for 1 min before addition of growth medium measured after 40 to 48 hrs
Staphylococcus aureus [3] = assay: Bactericidal activity against methicillin-resistant Staphylococcus aureus KM 97-108 preincubated for 3 mins before addition of growth medium measured after 40 to 48 hrs
Outline: (§1)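 Read-out is the minimal bactericidal concentration (MBC), taken after 1, 3 and 5 min contact of compound with the test organism.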

Staphylococcus aureus [4] = assay: Bactericidal activity against methicillin-resistant Staphylococcus aureus 97-53 preincubated for 3 mins before addition of growth medium measured after 40 to 48 hrs; outline: as §1
Staphylococcus aureus [5] = assay: Bactericidal activity against methicillin-resistant Staphylococcus aureus 97-115 preincubated for 3 mins before addition of growth medium measured after 40 to 48 hrs; outline: as §1
Enterococcus [6] = assay: Bactericidal activity against vancomycin-resistant Enterococcus 49 preincubated for 1 min before addition of growth medium measured after 40 to 48 hrs; outline: as §1
Enterococcus [7] = assay: Bactericidal activity against vancomycin-resistant Enterococcus 49 preincubated for 5 mins before addition of growth medium measured after 40 to 48 hrs; outline: as §1
Staphylococcus aureus [8] = assay: Bactericidal activity against Staphylococcus aureus 209PJC preincubated for 1 min before addition of growth medium measured after 40 to 48 hrs
Staphylococcus aureus [9] = assay: Bactericidal activity against Staphylococcus aureus 209PJC preincubated for 3 mins before addition of growth medium measured after 40 to 48 hrs
Enterococcus [10] = assay: Bactericidal activity against vancomycin-resistant Enterococcus 49 preincubated for 3 mins before addition of growth medium measured after 40 to 48 hrs; outline: as §1
Staphylococcus aureus [11] = assay: Bactericidal activity against methicillin-resistant Staphylococcus aureus 97-115 preincubated for 5 mins before addition of growth medium measured after 40 to 48 hrs; outline: as §1
Staphylococcus aureus [12] = assay: Bactericidal activity against methicillin-resistant Staphylococcus aureus KM 97-108 preincubated for 1 min before addition of growth medium measured after 40 to 48 hrs; outline: as §1
Escherichia coli [13] = assay: Bactericidal activity against Escherichia coli NIHJ JC-2 preincubated for 5 mins before addition of growth medium measured after 40 to 48 hrs
Staphylococcus aureus [14] = assay: Antibacterial activity against Staphylococcus aureus 209PJC after 24 hrs
Outline: (§2)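 Value is the minimal inhibitory concentration (MIC) against the test organism, read after 24 h of incubation.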

Staphylococcus aureus [15] = assay: Bactericidal activity against Staphylococcus aureus 209PJC preincubated for 5 mins before addition of growth medium measured after 40 to 48 hrs
Pseudomonas aeruginosa [16] = assay: Bactericidal activity against Pseudomonas aeruginosa 12 preincubated for 1 min before addition of growth medium measured after 40 to 48 hrs
Pseudomonas aeruginosa [17] = assay: Bactericidal activity against Pseudomonas aeruginosa PAO1 preincubated for 5 mins before addition of growth medium measured after 40 to 48 hrs
Escherichia coli [18] = assay: Bactericidal activity against Escherichia coli NIHJ JC-2 preincubated for 3 mins before addition of growth medium measured after 40 to 48 hrs
Pseudomonas aeruginosa [19] = assay: Bactericidal activity against Pseudomonas aeruginosa 12 preincubated for 5 mins before addition of growth medium measured after 40 to 48 hrs
Pseudomonas aeruginosa [20] = assay: Bactericidal activity against Pseudomonas aeruginosa PAO1 preincubated for 1 min before addition of growth medium measured after 40 to 48 hrs
Staphylococcus aureus [21] = assay: Bactericidal activity against methicillin-resistant Staphylococcus aureus KM 97-108 preincubated for 5 mins before addition of growth medium measured after 40 to 48 hrs; outline: as §1
Staphylococcus aureus [22] = assay: Bactericidal activity against methicillin-resistant Staphylococcus aureus 97-53 preincubated for 1 min before addition of growth medium measured after 40 to 48 hrs; outline: as §1
Staphylococcus aureus [23] = assay: Bactericidal activity against methicillin-resistant Staphylococcus aureus 97-115 preincubated for 1 min before addition of growth medium measured after 40 to 48 hrs; outline: as §1
Pseudomonas aeruginosa [24] = assay: Bactericidal activity against Pseudomonas aeruginosa 12 preincubated for 3 mins before addition of growth medium measured after 40 to 48 hrs
Staphylococcus aureus [25] = assay: Bactericidal activity against methicillin-resistant Staphylococcus aureus 97-53 preincubated for 5 mins before addition of growth medium measured after 40 to 48 hrs; outline: as §1
Staphylococcus aureus [26] = assay: Antibacterial activity against methicillin-resistant Staphylococcus aureus 97-115 after 24 hrs
Outline: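 Read-out is the minimal inhibitory concentration (MIC), taken after 24 h incubation with the test organism.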

Escherichia coli [27] = assay: Antibacterial activity against Escherichia coli NIHJ JC-2 after 24 hrs; outline: as §2
Pseudomonas aeruginosa [28] = assay: Antibacterial activity against Pseudomonas aeruginosa PAO1; outline: as §2

Structure (SMILES) | MBC (Pseudomonas aeruginosa [1]) [µg/mL] | MBC (Escherichia coli [2]) [µg/mL] | MBC (Staphylococcus aureus [3]) [µg/mL] | MBC (Staphylococcus aureus [4]) [µg/mL] | MBC (Staphylococcus aureus [5]) [µg/mL] | MBC (Enterococcus [6]) [µg/mL] | MBC (Enterococcus [7]) [µg/mL] | MBC (Staphylococcus aureus [8]) [µg/mL] | MBC (Staphylococcus aureus [9]) [µg/mL] | MBC (Staphylococcus aureus [11]) [µg/mL] | MBC (Escherichia coli [13]) [µg/mL] | MIC (Staphylococcus aureus [14]) [µg/mL] | MBC (Staphylococcus aureus [15]) [µg/mL] | MBC (Pseudomonas aeruginosa [17]) [µg/mL] | MBC (Escherichia coli [18]) [µg/mL] | MBC (Pseudomonas aeruginosa [20]) [µg/mL] | MBC (Staphylococcus aureus [23]) [µg/mL] | MIC (Staphylococcus aureus [26]) [µg/mL] | MIC (Escherichia coli [27]) [µg/mL] | MIC (Pseudomonas aeruginosa [28]) [µg/mL] | other results
N=C(NCCCCCCNC(=N)NC(=N)Nc1ccc(Cl)cc1)NC(=N)Nc1ccc(Cl)cc1.O=C(O)[C@H](O)[C@@H](O)[C@H](O)[C@H](O)CO | > 500 | 62.5 | 500 | 250 | 250 | > 1000 | > 1000 | 62.5 | 62.5 | 125 | 15.6 | 0.2 | 62.5 | > 500 | 31.3 | > 500 | 1000 | 3.1 | 1.6 | 50 | MBC (Enterococcus [10]): > 1000 µg/mL; MBC (Staphylococcus aureus [12]): 500 µg/mL; MBC (Pseudomonas aeruginosa [16]): 125 µg/mL; MBC (Pseudomonas aeruginosa [19]): 31.3 µg/mL; MBC (Staphylococcus aureus [21]): 500 µg/mL; MBC (Staphylococcus aureus [22]): 500 µg/mL; MBC (Pseudomonas aeruginosa [24]): 31.3 µg/mL; MBC (Staphylococcus aureus [25]): 250 µg/mL
CCCCCCCCCCNC1=NC(C)(C)NC(NCCc2ccc(OC)cc2)=N1.Cl | 3.1 | 3.1 | – | – | 6.3 | – | – | 50 | 12.5 | 6.3 | 1.6 | 0.4 | 6.3 | 1.6 | 1.6 | 3.1 | 25 | 0.8 | 50 | 50 | –
CC(=O)O.CCCCCCCCCNC1=NC(C)(C)NC(Nc2ccccc2)=N1 | 3.1 | 12.5 | – | – | 25 | – | – | 12.5 | 6.3 | 25 | 3.1 | 0.8 | 6.3 | 3.1 | 6.3 | 6.3 | 25 | 0.8 | 12.5 | 12.5 | –
CC(=O)O.CCCCCCCCNC1=NC(NCCCCC)=NC(C)(C)N1 | 3.1 | 12.5 | – | – | 3.1 | – | – | 3.1 | 3.1 | 3.1 | 6.3 | 1.6 | 3.1 | 3.1 | 6.3 | 6.3 | 6.3 | 1.6 | 25 | 25 | –
CC(=O)O.CCCCCCCCNC1=NC(C)(C)NC(NCCCC)=N1 | 25 | 50 | – | – | 12.5 | – | – | 25 | 12.5 | 12.5 | 12.5 | 1.6 | 6.3 | 12.5 | 25 | 50 | 25 | 3.1 | 25 | 50 | –
CC(=O)O.CCCCCCCCCCCCNC1=NC(C)(C)NC(NCC)=N1 | 3.1 | 12.5 | – | – | 12.5 | – | – | 3.1 | 3.1 | 6.3 | 3.1 | 0.8 | 1.6 | 3.1 | 3.1 | 3.1 | 25 | 1.6 | 12.5 | 50 | –
CC(=O)O.CCCCCCCCNC1=NC(C)(C)NC(NCc2ccc(C)cc2)=N1 | 6.3 | 12.5 | 50 | 50 | 25 | 25 | 12.5 | 6.3 | 3.1 | 12.5 | 6.3 | 0.4 | 3.1 | 3.1 | 6.3 | 12.5 | 25 | 0.4 | 12.5 | 12.5 | MBC (Enterococcus [10]): 25 µg/mL; MBC (Staphylococcus aureus [12]): 50 µg/mL; MBC (Pseudomonas aeruginosa [16]): 6.3 µg/mL; MBC (Pseudomonas aeruginosa [19]): 3.1 µg/mL; MBC (Staphylococcus aureus [21]): 25 µg/mL; MBC (Staphylococcus aureus [22]): 50 µg/mL; MBC (Pseudomonas aeruginosa [24]): 6.3 µg/mL; MBC (Staphylococcus aureus [25]): 25 µg/mL
CC(=O)O.CCCCCCCCNC1=NC(C)(C)NC(Nc2ccccc2)=N1 | 12.5 | 12.5 | – | – | 12.5 | – | – | 25 | 6.3 | 12.5 | 6.3 | 1.6 | 6.3 | 6.3 | 6.3 | 25 | 25 | 1.6 | 25 | 50 | –
CC(=O)O.CCCCCCCNC1=NC(C)(C)NC(NCCCCCCC)=N1 | 1.6 | 6.3 | – | – | 25 | – | – | 6.3 | 6.3 | 12.5 | 3.1 | 0.8 | 3.1 | 1.6 | 3.1 | 3.1 | 25 | 0.8 | 12.5 | 50 | –
CC(=O)O.CCCCCCCCNC1=NC(C)(C)NC(NCCCCCC)=N1 | 3.1 | 12.5 | 25 | 25 | 6.3 | 25 | 12.5 | 12.5 | 6.3 | 6.3 | 6.3 | 0.8 | 6.3 | 1.6 | 6.3 | 6.3 | 12.5 | 0.8 | 12.5 | 50 | MBC (Enterococcus [10]): 25 µg/mL; MBC (Staphylococcus aureus [12]): 50 µg/mL; MBC (Pseudomonas aeruginosa [16]): 3.1 µg/mL; MBC (Pseudomonas aeruginosa [19]): 1.6 µg/mL; MBC (Staphylococcus aureus [21]): 25 µg/mL; MBC (Staphylococcus aureus [22]): 50 µg/mL; MBC (Pseudomonas aeruginosa [24]): 3.1 µg/mL; MBC (Staphylococcus aureus [25]): 25 µg/mL
